According to ChEMBL document CHEMBL4627348, “Synthesis of (1,3,4-thiadiazol-2-yl)-acrylamide derivatives as potential antitumor agents against acute leukemia cells” (Bioorg Med Chem Lett, 2020):
The source made the active and inactive calls. The calls are words filed in the database; no cut-off is given here.

Assays:
HEK-293T [1] = assay: (§1) Cytotoxicity against HEK293T cells assessed as growth inhibition at 20 uM after 48 hrs by CCK8 assay relative to control; type: cell-based; conditions: human, hek-293t, 48 h, 20 µM
How it was run: (§2)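 Single-dose screen at 20 μM in RS4;11 (human ALL), HL-60 (human promyelocytic leukemia) and HEK293T (normal-cell model). Cells exposed 48 h, viability read by CCK-8, growth inhibition ratio expressed relative to control.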

RS4-11 [2] = assay: Antiproliferative activity against human RS4:11 cells assessed as growth inhibition at 20 uM after 48 hrs by CCK-8 assay relative to control; type: functional; conditions: RS4-11, 48 h, read-out: GI; how it was run: as §2
HL-60 [3] = assay: Antiproliferative activity against human HL60 cells assessed as growth inhibition at 20 uM after 48 hrs by CCK-8 assay relative to control; type: functional; conditions: HL-60, 48 h, read-out: GI; how it was run: as §2
RS4-11 [4] = assay: Induction of apoptosis in human RS4:11 cells assessed as necrotic cells at 0.5 uM after 48 hrs by Annexin-V and 7-AAD staining based flow cytometric analysis (reference value: 0.67%); type: functional
RS4-11 [5] = assay: Induction of apoptosis in human RS4:11 cells assessed as early apoptotic cells at 0.5 uM after 48 hrs by Annexin-V and 7-AAD staining based flow cytometric analysis (reference value: 2.56%); type: functional
HL-60 [6] = assay: Antiproliferative activity against human HL60 cells assessed as growth inhibition at 1 uM after 48 hrs by CCK-8 assay relative to control; type: functional; conditions: HL-60, 48 h, read-out: GI
How it was run: (§3)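 Positive-control reference compound run at 1 μM alongside the 20 μM screen. CCK-8 viability after 48 h exposure, inhibition ratio relative to control.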

RS4-11 [7] = assay: Antiproliferative activity against human RS4:11 cells assessed as growth inhibition at 1 uM after 48 hrs by CCK-8 assay relative to control; type: functional; conditions: RS4-11, 48 h, read-out: GI; how it was run: as §3
RS4-11 [8] = assay: Induction of apoptosis in human RS4:11 cells assessed as late apoptotic cells at 0.5 uM after 48 hrs by Annexin-V and 7-AAD staining based flow cytometric analysis (reference value: 2.71%); type: functional
RS4-11 [9] = assay: Induction of apoptosis in human RS4:11 cells assessed as viable cells at 0.5 uM after 48 hrs by Annexin-V and 7-AAD staining based flow cytometric analysis (reference value: 94.06%); type: functional; conditions: RS4-11, 48 h, read-out: Activity
[10] = as §1; type: cell-based, HEK-293T; conditions: human, HEK293T cells; read-out: GI; how it was run: as §2
HEK-293T [11] = assay: Cytotoxicity against human HEK293T cells assessed as growth inhibition after 48 hrs by CCK8 assay; type: cell-based
RS4-11 [12] = assay: Antiproliferative activity against human RS4:11 cells assessed as growth inhibition after 48 hrs by CCK-8 assay; type: functional, cell-based; conditions: RS4-11, 48 h
HL-60 [13] = assay: Antiproliferative activity against human HL60 cells assessed as growth inhibition after 48 hrs by CCK-8 assay; type: functional, cell-based; conditions: HL-60, 48 h
RS4-11 [14] = assay: Induction of apoptosis in human RS4:11 cells assessed as increase in cleaved PARP protein expression after 48 hrs by Western blot analysis; type: functional, cell-based
How it was run: (§4)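 RS4;11 cells treated 48 h at concentrations from 2.5 to 40 μM, DMSO as negative control. Western blot for full-length PARP (116 kDa) and cleaved PARP (89 kDa), plus cleaved caspase-3 and cleaved caspase-9.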

RS4-11 [15] = assay: Induction of apoptosis in human RS4:11 cells assessed as increase in cleaved caspase-9 protein expression after 48 hrs by Western blot analysis; type: functional, cell-based; how it was run: as §4
RS4-11 [16] = assay: Induction of apoptosis in human RS4:11 cells assessed as increase in cleaved caspase-3 protein expression after 48 hrs by Western blot analysis; type: functional, cell-based; how it was run: as §4
RS4-11 [17] = assay: Induction of apoptosis in human RS4:11 cells assessed as PARP degradation at 2.5 to 40 uM after 48 hrs by Western blot analysis; type: functional, cell-based; how it was run: as §4
RS4-11 [18] = assay: Induction of mitochondrial membrane potential loss in human RS4:11 cells at 40 uM after 48 hrs by MitoSense Red staining based fluorescence assay; type: functional, cell-based
How it was run: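 RS4;11 cells exposed 48 h at 5–40 μM, DMSO as negative control. Stained with MitoSense Red and analysed by flow cytometry. Loss of mitochondrial membrane potential is read as a drop in Red2 fluorescence.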

RS4-11 [19] = assay: Induction of apoptosis in human RS4:11 cells assessed as necrotic cells at 40 uM after 48 hrs by Annexin-V and 7-AAD staining based flow cytometric analysis (reference value: 0.67%); type: functional
RS4-11 [20] = assay: Induction of apoptosis in human RS4:11 cells assessed as early apoptotic cells at 40 uM after 48 hrs by Annexin-V and 7-AAD staining based flow cytometric analysis (reference value: 2.56%); type: functional
RS4-11 [21] = assay: Induction of apoptosis in human RS4:11 cells assessed as late apoptotic cells at 40 uM after 48 hrs by Annexin-V and 7-AAD staining based flow cytometric analysis (reference value: 2.71%); type: functional
RS4-11 [22] = assay: Induction of apoptosis in human RS4:11 cells assessed as viable cells at 40 uM after 48 hrs by Annexin-V and 7-AAD staining based flow cytometric analysis (reference value: 94.06%); type: functional; conditions: RS4-11, 48 h, read-out: Activity
RS4-11 [23] = assay: Induction of apoptosis in human RS4:11 cells assessed as increase in cleaved PARP protein expression at 2.5 to 40 uM after 48 hrs by Western blot analysis; type: functional, cell-based; how it was run: as §4

SMILES	growth inhibition (GI) (HEK-293T [1])	inhibition of growth at 20 µM (RS4-11 [2])	inhibition of growth at 20 µM (HL-60 [3])	inhibition at 48 h, 20 µM [10]	IC50 (HEK-293T [11])	IC50 (RS4-11 [12])	IC50 (HL-60 [13])	other results
N#C/C(=C\c1ccccc1OS(=O)(=O)c1ccc([N+](=O)[O-])cc1)C(=O)Nc1nnc(Cc2cccc(F)c2)s1	Non-Toxic	65%	18%	–	–	–	–	–
CC1(C)CCC(CN2CCN(c3ccc(C(=O)NS(=O)(=O)c4ccc(NCC5CCOCC5)c([N+](=O)[O-])c4)c(Oc4cnc5[nH]ccc5c4)c3)CC2)=C(c2ccc(Cl)cc2)C1 [VENETOCLAX]	–	–	–	–	–	–	–	Activity (RS4-11 [4]): 2.11%; Activity (RS4-11 [5]): 11.91%; inhibition of growth at 1 µM (HL-60 [6]): 98%; inhibition of growth at 1 µM (RS4-11 [7]): 95%; Activity (RS4-11 [8]): 83.27%; viability at 0.5 µM (RS4-11 [9]): 2.71%
COc1ccc(-c2nnc(NC(=O)/C(C#N)=C/c3cccc(OS(=O)(=O)c4ccc(C)cc4)c3)s2)cc1	Non-Toxic	79%	73%	–	–	–	–	–
N#C/C(=C\c1ccccc1OS(=O)(=O)c1ccccc1[N+](=O)[O-])C(=O)Nc1nnc(Cc2cccc(F)c2)s1	Non-Toxic	68%	23%	–	–	–	–	–
COc1ccc(S(=O)(=O)Oc2ccccc2/C=C(\C#N)C(=O)Nc2nnc(-c3cccs3)s2)cc1	–	76%	67%	40%	> 20 µM	4.75 µM	5.23 µM	–
N#C/C(=C\c1ccccc1OS(=O)(=O)c1ccc([N+](=O)[O-])cc1)C(=O)Nc1nnc(Cc2ccccc2)s1	Non-Toxic	57%	20%	–	–	–	–	–
CC(=O)Nc1ccc(S(=O)(=O)Oc2cccc(/C=C(\C#N)C(=O)Nc3nnc(-c4cccs4)s3)c2)cc1	–	33%	71%	20%	> 20 µM	> 20 µM	7.94 µM	–
N#C/C(=C\c1ccccc1OS(=O)(=O)c1ccccc1[N+](=O)[O-])C(=O)Nc1nnc(Cc2cccc3ccccc23)s1	Non-Toxic	66%	23%	–	–	–	–	–
COc1ccc(S(=O)(=O)Oc2ccccc2/C=C(\C#N)C(=O)Nc2nnc(Cc3ccc(Cl)cc3)s2)cc1	–	77%	99%	26%	> 50 µM	1.25 µM	4.36 µM	Activity (RS4-11 [14]): Dose-dependent effect; Activity (RS4-11 [15]): Dose-dependent effect; Activity (RS4-11 [16]): Dose-dependent effect; Activity (RS4-11 [17]): Active; Activity (RS4-11 [18]): Active; Activity (RS4-11 [19]): 2.68%; Activity (RS4-11 [20]): 5%; Activity (RS4-11 [21]): 76.08%; viability at 40 µM (RS4-11 [22]): 16.2%; Activity (RS4-11 [23]): Active
COc1ccc(S(=O)(=O)Oc2ccccc2/C=C(\C#N)C(=O)Nc2nnc(Cc3ccc(F)cc3)s2)cc1	–	76%	100%	20%	> 50 µM	1.21 µM	4.05 µM	Activity (RS4-11 [14]): Dose-dependent effect; Activity (RS4-11 [15]): Dose-dependent effect; Activity (RS4-11 [16]): Dose-dependent effect; Activity (RS4-11 [17]): Active; Activity (RS4-11 [18]): Active; Activity (RS4-11 [19]): 2.07%; Activity (RS4-11 [20]): 5.88%; Activity (RS4-11 [21]): 61.84%; viability at 40 µM (RS4-11 [22]): 30.2%; Activity (RS4-11 [23]): Active
Cc1ccc(S(=O)(=O)Oc2ccccc2/C=C(\C#N)C(=O)Nc2nnc(C)s2)cc1	–	33%	78%	35%	> 20 µM	> 20 µM	11.5 µM	–
N#C/C(=C\c1ccccc1OS(=O)(=O)c1ccc(OC(F)(F)F)cc1)C(=O)Nc1nnc(-c2cc3ccccc3[nH]2)s1	–	26%	59%	53%	14.4 µM	> 20 µM	11.1 µM	–
COc1ccc(S(=O)(=O)Oc2ccccc2/C=C(\C#N)C(=O)Nc2nnc(Cc3ccccc3)s2)cc1	–	78%	100%	23%	> 50 µM	1.06 µM	3.17 µM	–
N#C/C(=C\c1ccccc1OS(=O)(=O)c1ccc(F)cc1)C(=O)Nc1nnc(Cc2ccc(F)cc2)s1	Non-Toxic	59%	13%	–	–	–	–	–
COc1ccc(S(=O)(=O)Nc2cccc(/C=C(\C#N)C(=O)Nc3nnc(-c4cccs4)s3)c2)cc1	–	40%	77%	21%	> 20 µM	> 20 µM	8.37 µM	–
COc1ccc(Cc2nnc(NC(=O)/C(C#N)=C/c3ccccc3OS(=O)(=O)c3ccc(OC)cc3)s2)cc1	–	78%	100%	30%	> 50 µM	0.84 µM	3.12 µM	Activity (RS4-11 [14]): Dose-dependent effect; Activity (RS4-11 [15]): Dose-dependent effect; Activity (RS4-11 [16]): Dose-dependent effect; Activity (RS4-11 [17]): Active; Activity (RS4-11 [18]): Active; Activity (RS4-11 [19]): 2.58%; Activity (RS4-11 [20]): 5.07%; Activity (RS4-11 [21]): 72.63%; viability at 40 µM (RS4-11 [22]): 19.7%; Activity (RS4-11 [23]): Active
COc1ccc(S(=O)(=O)Oc2ccccc2/C=C(\C#N)C(=O)Nc2nnc(Cc3cccc4ccccc34)s2)cc1	–	78%	98%	29%	> 50 µM	1.36 µM	4.7 µM	–
COc1ccccc1-c1nnc(NC(=O)/C(C#N)=C/c2cccc(OS(=O)(=O)c3ccc(C)cc3)c2)s1	Non-Toxic	41%	73%	–	–	–	–	–
